An excerpt weighted towards active compounds, which were near 27% of everything screened.
Cav3 T inh – blocks human Cav3.2 T-type calcium channel; hit rate 4% among 100,000; AID 449739; O95180; B-score at 10 µM; Cav3.2-expressing cells, Fluo-4 calcium fluorescence FDSS; hits give low values;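 active = single-dose well whose peak fluorescence ratio is a statistical outlier from its plate by either plate-standardised score or position-corrected B-score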
Rev-RRE block – inhibitors of HIV-1 Rev-RRE RNA interaction; P05866; Rev peptide-RRE RNA binding, FRET; inhibition, % at 8 µM; hit rate 0.79% among 97,000;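 active = inhibition above the screen-wide mean plus 3 SD, cut at about 35% in these data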;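 note: 0% = median DMSO wells and 100% = median Neomycin B control wells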
Target sequence (P05866 whole entry, looked up): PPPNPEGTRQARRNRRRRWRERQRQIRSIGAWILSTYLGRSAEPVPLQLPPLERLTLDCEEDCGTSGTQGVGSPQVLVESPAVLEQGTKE
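Test system: Cy5-tagged RRE RNA duplex with fluorescein-tagged Rev peptide; Probe or stimulus: labelled Rev peptide; Schedule: 5 min preincubation and 15 min binding, 25 °C; Signal: FRET fluorescence readout; Evaluation: % inhibition from 671/540 nm acceptor-to-donor ratio, scaled between controls; Control set: DMSO and neomycin B.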
CYP2C9 inh – human CYP2C9 inhibition. AID 777. hit rate 20% among 96,000. P11712. CYP2C9 Supersomes, luciferin-H conversion, luminescence. inhibition, % at 5 µM;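 active = blocking of liver enzyme CYP2C9 beyond about 50% at 5 µM, limit read from the data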
CYP2C19 activ – increases human CYP2C19 enzyme activity; P33261; recombinant CYP2C19, luciferin-H EGE luminescence; hits give high values; 0 = fully inhibited enzyme, 1 = untreated enzyme; activation factor at 5 µM; 96,000 tested, under 10 active;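 active = activation factor of at least 2 at 5 µM in the primary screen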;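 note: 0 = wells with 2.5 mM tranylcypromine and 1 = vehicle-only wells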
CYP2C19 inh – blocks human cytochrome P450 2C19. P33261. CYP2C19 Supersomes, luciferin-H EGE luminescence, 30 min. inhibition, % at 5 µM. hit rate 21% among 96,000. AID 778;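 active = CYP2C19 inhibition above a set limit at 5 µM in the primary screen, cut at about 50% in these data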;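 note: plate controls were negative control wells for no effect and 2.5 mM tranylcypromine positive control for full effect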
CYP2C9 activ – increases human cytochrome P450 2C9 activity | P11712 | recombinant CYP2C9, luciferin-H conversion, luminescence; hits give high values; factor 1 = untreated enzyme, 0 = blocked | activation factor at 5 µM | hit rate 1.4% among 96,000;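 active = activation factor of 2 or more for CYP2C9 at a 5 µM dose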;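 note: 0 = sulfaphenazole-blocked wells and 1 = vehicle-only wells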
Starred values were filed as active, the others as inactive; · = not tested or not shown.

SMILES | Cav3 T inh | Rev-RRE block | CYP2C9 inh | CYP2C19 activ | CYP2C19 inh | CYP2C9 activ
Cc1cc(NC(=O)COC(=O)COc2ccc3c(c2)CCC3)no1 | -0.98 | · | -5 | 0.9 | 6 | 1
CC(C)COc1ccc(C(=O)Nc2scc(-c3ccc(Cl)cc3Cl)c2C(N)=O)cc1 | · | 8 | 67* | 0.7 | 30 | 0.3
CCOC(=O)c1c2c(c(=S)n(-c3ccccc3)c1N)CCC2 | -0.0053 | 1 | 54* | 0.4 | 60* | 0.5
CC(=O)Nc1ccc(C(=O)OCC(=O)c2ccc(C)c([N+](=O)[O-])c2)cc1 | 0.55 | 7 | 51* | 0.7 | 30 | 0.5
Cn1c(SCc2ccc(Cl)cc2)nc(C(F)(F)F)cc1=O | 0.035 | 20 | -3 | 0.9 | 6 | 1
O=C(O)CCn1c(=O)sc2ccccc21 | 0.54 | 1 | -2 | 1.1 | -13 | 1
Cc1cc(C)c(C(=O)C2OC(=O)C(C)(C)C(=O)C2(C)C)c(C)c1 (stereo unspecified) | · | 7 | 90* | 0.1 | 92* | 0.1
CCn1c(SCC(=O)Nc2sc3c(c2C#N)CCC(C(C)(C)C)C3)nnc1-c1ccco1 (stereo unspecified) | -0.16 | 2 | 33 | 0.8 | 18 | 0.7
O=C(Nc1cccc2nsnc12)c1ccc(-c2cccc(Cl)c2)o1 | -0.23 | 29 | 7 | 0.9 | 14 | 0.9
O=C(CSc1nc(-c2ccccc2)cc(=O)[nH]1)NCc1ccc2c(c1)OCO2 | 0.48 | 7 | 96* | 1 | -5 | 0
CC(C)c1ccccc1-n1c(SCC(=O)N2CCN(c3ccccc3)CC2)nnc1-c1cccnc1 | -4.4* | 7 | 56* | 0.5 | 55* | 0.4
COc1ccccc1C(=O)NCCn1cc(SCC(=O)Nc2nnc(C)s2)c2ccccc21 | -0.057 | -2 | 76* | 0.6 | 44 | 0.2
N#CC(C(=O)NC1CC1)c1nc2ccccc2nc1N1CCN(C/C=C/c2ccccc2)CC1 (stereo unspecified) | -11* | 12 | 45 | 1 | 5 | 0.6
COc1ccc(OC)c2[nH]c(=O)c(CCNC(=O)c3cc4ccccc4o3)cc12 | -1.8 | · | 36 | 0.4 | 63* | 0.6
CN(C(=O)c1cccnc1)c1nnc(-c2cnccn2)s1 | -0.031 | 6 | 0 | 1.1 | -14 | 1
O=C1CSC(c2ccccc2)N1c1nnc(C23CC4CC(CC(C4)C2)C3)s1 (stereo unspecified) | -0.46 | 8 | 14 | 0.9 | 14 | 0.9
Cc1ccc(OCCSc2nnc(-c3ccncc3)n2C)cc1 | 0.22 | 4 | 43 | 0.1 | 93* | 0.6
CCn1ncc(C2=NOC(C(=O)NCc3ccc(Cl)cc3)C2)c1C (stereo unspecified) | · | · | 50* | 0.3 | 66* | 0.5
Clc1ccccc1OCc1nc(-c2ccccn2)no1 | · | 4 | 22 | 0.2 | 85* | 0.8
CCCOc1nc(N)c(C#N)c(-c2ccccc2F)c1C#N | -0.27 | 3 | 6 | 0.6 | 38 | 0.9
COc1ccc(-c2nc(-c3ccccc3)[nH]c(=O)c2C#N)cc1 | -0.86 | 6 | 65* | 1.2 | -16 | 0.3
Cc1cc(C)cc(NC(=O)C2(c3ccccc3)CC2(Cl)Cl)c1 (stereo unspecified) | -6.1* | 17 | 43 | 0.7 | 28 | 0.6
CC(C)n1c(NCc2nc3ccccc3n2C)nc2ccccc21 | 0.47 | 2 | 54* | 0.2 | 84* | 0.5
Cc1cc(NC(=O)CCCC(=O)N(CC(=O)NC2CCCCC2)c2ccccc2)no1 | 0.46 | 1 | 16 | 0.9 | 10 | 0.8
O=C(Nc1cnc2sccn2c1=O)c1ccc(Cl)cc1Cl | -0.042 | 5 | -58 | 0.9 | 7 | 1.6
SMILES | Cav3 T inh | Rev-RRE block | CYP2C9 inh | CYP2C19 activ | CYP2C19 inh | CYP2C9 activ
c1ccc(-c2nnc(SCc3cn4ccsc4n3)o2)cc1 | 0.81 | 5 | -3 | 0.3 | 69* | 1
Clc1c(-c2nnc3n2CCC3)sc2ccccc12 | 0.26 | · | -201 | 0.8 | 16 | 3*
O=C(c1cccc(F)c1F)N1CCCC1 | 0.59 | 3 | · | · | · | ·
O=C(NCCC1=CCCCC1)C1CCN(S(=O)(=O)c2cccc3cccnc23)CC1 | -0.22 | 8 | -4 | 0.7 | 32 | 1
O=C(Nc1ccc2ccccc2c1)N1CCN(c2ncccc2C(F)(F)F)CC1 | -4.1 | -5 | -65 | 0.3 | 70* | 1.6
O=C(Nc1ccc2c(c1)CCC2)c1cc2ccccc2o1 | -3.3 | 12 | -28 | 0.8 | 16 | 1.3

High-throughput results deposited in PubChem BioAssay by several laboratories.
